Assays:
Assay type in all cases: functional
[1] = system: Anaerococcus octavius; assay: Antimicrobial activity against Anaerococcus octavius under anaerobic conditions after 44 hrs by CLSI-M11-47 protocol based agar dilution method
Summary of the method: (§1)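 Reference agar dilution per CLSI M11-A7 with plates made on test day. Clinical isolates were stored at −70°C in 20% skim milk, subcultured twice, and 48-h cell paste was suspended in brucella broth to 0.5 McFarland. About 10^5 CFU/spot was applied with a Steers replicator. Plates were incubated 44 h at 37°C anaerobically. MIC was the lowest concentration giving complete inhibition or marked growth reduction versus the drug-free control.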

[2] = system: Fusobacterium mortiferum; assay: Antimicrobial activity against Fusobacterium mortiferum under anaerobic conditions after 44 hrs by CLSI-M11-47 protocol based agar dilution method; summary of the method: as §1
[3] = system: Prevotella oris; assay: Antimicrobial activity against Prevotella oris under anaerobic conditions after 44 hrs by CLSI-M11-47 protocol based agar dilution method; conditions: Segatella oris
Summary of the method: (§2)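 Clinical isolates were stored at −70°C in 20% skim milk and identified phenotypically or by partial 16S rRNA sequencing. Each strain was subcultured twice from frozen stock. Cell paste from 48-h cultures was suspended in brucella broth to a 0.5 McFarland standard. About 10^5 CFU per spot were applied by Steers replicator to agar dilution plates prepared on the day of testing. Plates were incubated 44 h at 37°C in an anaerobic chamber. MIC was taken as the lowest concentration giving complete inhibition or marked reduction of growth versus the drug-free control.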

[4] = system: Bacteroides fragilis; assay: Antimicrobial activity against Bacteroides fragilis spp. under anaerobic conditions after 44 hrs by CLSI-M11-47 protocol based agar dilution method; summary of the method: as §1
[5] = system: Parabacteroides merdae; assay: Antimicrobial activity against Bacteroides merdae under anaerobic conditions after 44 hrs by CLSI-M11-47 protocol based agar dilution method; summary of the method: as §1
[6] = system: Eggerthella lenta; assay: Antimicrobial activity against Eggerthella lenta under anaerobic conditions after 44 hrs by CLSI-M11-47 protocol based agar dilution method; summary of the method: as §1
[7] = system: Cutibacterium acnes; assay: Antimicrobial activity against Propionibacterium acnes under anaerobic conditions after 44 hrs by CLSI-M11-47 protocol based agar dilution method; summary of the method: as §2
[8] = system: Peptostreptococcus stomatis; assay: Antimicrobial activity against Peptostreptococcus stomatis under anaerobic conditions after 44 hrs by CLSI-M11-47 protocol based agar dilution method; summary of the method: as §2
[9] = system: Propionibacterium avidum; assay: Antimicrobial activity against Propionibacterium avidum under anaerobic conditions after 44 hrs by CLSI-M11-47 protocol based agar dilution method; conditions: Cutibacterium avidum; summary of the method: as §2
[10] = system: Clostridium subterminale; assay: Antimicrobial activity against Clostridium subterminale under anaerobic conditions after 44 hrs by CLSI-M11-47 protocol based agar dilution method; summary of the method: as §1
[11] = system: Peptostreptococcus anaerobius; assay: Antimicrobial activity against Peptostreptococcus anaerobius under anaerobic conditions after 44 hrs by CLSI-M11-47 protocol based agar dilution method; summary of the method: as §2
[12] = system: Lacrimispora sphenoides; assay: Antimicrobial activity against Clostridium sphenoides under anaerobic conditions after 44 hrs by CLSI-M11-47 protocol based agar dilution method; summary of the method: as §1
[13] = system: Eubacterium limosum; assay: Antimicrobial activity against Eubacterium limosum under anaerobic conditions after 44 hrs by CLSI-M11-47 protocol based agar dilution method; summary of the method: as §1
[14] = system: Phocaeicola vulgatus; assay: Antimicrobial activity against Bacteroides vulgatus under anaerobic conditions after 44 hrs by CLSI-M11-47 protocol based agar dilution method; summary of the method: as §1
[15] = system: Clostridium butyricum; assay: Antimicrobial activity against Clostridium butyricum under anaerobic conditions after 44 hrs by CLSI-M11-47 protocol based agar dilution method
[16] = system: Veillonella; assay: Antimicrobial activity against Veillonella spp. under anaerobic conditions after 44 hrs by CLSI-M11-47 protocol based agar dilution method; summary of the method: as §2
[17] = system: Lacticaseibacillus casei; assay: Antimicrobial activity against Lactobacillus casei under anaerobic conditions after 44 hrs by CLSI-M11-47 protocol based agar dilution method; summary of the method: as §2
[18] = system: Fusobacterium varium; assay: Antimicrobial activity against Fusobacterium varium under anaerobic conditions after 44 hrs by CLSI-M11-47 protocol based agar dilution method; summary of the method: as §2
[19] = system: Enterocloster clostridioformis; assay: Antimicrobial activity against Clostridium clostridioforme under anaerobic conditions after 44 hrs by CLSI-M11-47 protocol based agar dilution method; summary of the method: as §1
[20] = system: Clostridium glycolicum; assay: Antimicrobial activity against Clostridium glycolicum under anaerobic conditions after 44 hrs by CLSI-M11-47 protocol based agar dilution method; conditions: Terrisporobacter glycolicus; summary of the method: as §1
[21] = system: Clostridium celerecrescens; assay: Antimicrobial activity against Clostridium celerecrescens under anaerobic conditions after 44 hrs by CLSI-M11-47 protocol based agar dilution method; conditions: Lacrimispora celerecrescens; summary of the method: as §1
[22] = system: Bacteroides ovatus; assay: Antimicrobial activity against Bacteroides ovatus under anaerobic conditions after 44 hrs by CLSI-M11-47 protocol based agar dilution method; summary of the method: as §1
[23] = system: Clostridioides difficile; assay: Antimicrobial activity against Clostridium difficile under anaerobic conditions after 44 hrs by CLSI-M11-47 protocol based agar dilution method; summary of the method: as §1
[24] = system: Prevotella buccae; assay: Antimicrobial activity against Prevotella buccae under anaerobic conditions after 44 hrs by CLSI-M11-47 protocol based agar dilution method; conditions: Segatella buccae; summary of the method: as §2
[25] = system: Eubacterium contortum; assay: Antimicrobial activity against Eubacterium contortum under anaerobic conditions after 44 hrs by CLSI-M11-47 protocol based agar dilution method; conditions: Faecalicatena contorta; summary of the method: as §1
[26] = system: Peptoniphilus harei; assay: Antimicrobial activity against Peptoniphilus harei under anaerobic conditions after 44 hrs by CLSI-M11-47 protocol based agar dilution method; summary of the method: as §2
[27] = system: Paeniclostridium sordellii; assay: Antimicrobial activity against Clostridium sordellii under anaerobic conditions after 44 hrs by CLSI-M11-47 protocol based agar dilution method; conditions: Paraclostridium sordellii; summary of the method: as §1
[28] = system: Clostridium hathewayi; assay: Antimicrobial activity against Clostridium hathewayi under anaerobic conditions after 44 hrs by CLSI-M11-47 protocol based agar dilution method; conditions: Hungatella hathewayi; summary of the method: as §1
[29] = system: Actinomyces israelii; assay: Antimicrobial activity against Actinomyces israelii under anaerobic conditions after 44 hrs by CLSI-M11-47 protocol based agar dilution method; summary of the method: as §1
[30] = system: Prevotella disiens; assay: Antimicrobial activity against Prevotella disiens under anaerobic conditions after 44 hrs by CLSI-M11-47 protocol based agar dilution method; summary of the method: as §2
[31] = system: Bacteroides caccae; assay: Antimicrobial activity against Bacteroides caccae under anaerobic conditions after 44 hrs by CLSI-M11-47 protocol based agar dilution method; summary of the method: as §1
[32] = system: Peptoniphilus asaccharolyticus; assay: Antimicrobial activity against Peptoniphilus asaccharolyticus under anaerobic conditions after 44 hrs by CLSI-M11-47 protocol based agar dilution method; summary of the method: as §2

CCC[C@@H]1C[C@@H](C(=O)N[C@@H]([C@H]2O[C@H](SC)[C@H](O)[C@@H](O)[C@H]2O)[C@H](C)Cl)N(C)C1 [CLINDAMYCIN]
0.25 µg/mL: MIC90 [8] | MIC50 [9] | MIC90 [9] | MIC90 [11]
0.06 µg/mL: MIC50 [2] | MIC50 [13] | MIC50 [25] | MIC50 [29]
4 µg/mL: MIC50 [4] | MIC50 [5] | MIC50 [14] | MIC90 [18] | MIC50 [22] | MIC50 [31]
128 µg/mL: MIC90 [3] | MIC90 [10] | MIC90 [12] | MIC90 [15] | MIC90 [16] | MIC90 [20] | MIC90 [21] | MIC90 [23] | MIC90 [27] | MIC90 [29] | MIC90 [30]
> 128 µg/mL: MIC90 [4] | MIC90 [5] | MIC90 [14] | MIC90 [22] | MIC90 [24] | MIC90 [31] | MIC90 [32]
0.125 µg/mL: MIC50 [1] | MIC50 [7] | MIC90 [7] | MIC50 [16] | MIC50 [26] | MIC50 [32]
0.5 µg/mL: MIC50 [6] | MIC50 [19] | MIC50 [28]
2 µg/mL: MIC90 [6] | MIC50 [10] | MIC50 [12] | MIC90 [13] | MIC50 [15] | MIC90 [17] | MIC50 [18] | MIC90 [19] | MIC50 [20] | MIC50 [21] | MIC50 [23] | MIC90 [25] | MIC50 [27] | MIC90 [28]
64 µg/mL: MIC90 [1] | MIC90 [26]
1 µg/mL: MIC90 [2] | MIC50 [17]
≤ 0.03 µg/mL: MIC50 [3] | MIC50 [8] | MIC50 [11] | MIC50 [24] | MIC50 [30]

From ChEMBL document CHEMBL1255409, “In vitro activity of ceftaroline against 623 diverse strains of anaerobic bacteria” (2010)
